# From ChEMBL document CHEMBL1141780, “Diterpenoid, steroid, and triterpenoid agonists of liver X receptors from diversified terrestrial plants and marine sources” (J Nat Prod, 2005)
# Activity calls are given as the source filed them. The calls are words filed in the database; no cut-off is given here.
# Tests used:
# [1] = target: T1, Oxysterols receptor LXR-beta (Homo sapiens) (UniProt P55055); conditions: BL21
# T1 sequence (whole entry): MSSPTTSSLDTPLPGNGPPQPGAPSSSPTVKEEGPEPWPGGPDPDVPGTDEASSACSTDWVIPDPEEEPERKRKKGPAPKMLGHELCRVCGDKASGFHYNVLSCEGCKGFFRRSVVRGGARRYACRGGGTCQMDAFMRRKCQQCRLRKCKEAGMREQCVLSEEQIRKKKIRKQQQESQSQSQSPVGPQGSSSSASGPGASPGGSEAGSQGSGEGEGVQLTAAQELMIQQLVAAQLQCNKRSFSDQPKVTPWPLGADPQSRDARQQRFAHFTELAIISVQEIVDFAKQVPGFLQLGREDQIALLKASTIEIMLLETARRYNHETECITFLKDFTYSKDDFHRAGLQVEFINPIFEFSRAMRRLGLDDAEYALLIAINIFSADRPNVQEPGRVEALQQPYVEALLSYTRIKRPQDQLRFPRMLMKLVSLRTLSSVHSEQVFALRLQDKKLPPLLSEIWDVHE
# [2] = target: T2, Oxysterols receptor LXR-alpha (Homo sapiens) (UniProt Q13133); assay: Activity of human recombinant LXRalpha ligand binding domain-mediated transcriptional activity in human HEK293 cells with Gal4 reporter plasmid at 2.2 uM by luciferase reporter assay; format: cell-based
# T2 sequence (whole entry): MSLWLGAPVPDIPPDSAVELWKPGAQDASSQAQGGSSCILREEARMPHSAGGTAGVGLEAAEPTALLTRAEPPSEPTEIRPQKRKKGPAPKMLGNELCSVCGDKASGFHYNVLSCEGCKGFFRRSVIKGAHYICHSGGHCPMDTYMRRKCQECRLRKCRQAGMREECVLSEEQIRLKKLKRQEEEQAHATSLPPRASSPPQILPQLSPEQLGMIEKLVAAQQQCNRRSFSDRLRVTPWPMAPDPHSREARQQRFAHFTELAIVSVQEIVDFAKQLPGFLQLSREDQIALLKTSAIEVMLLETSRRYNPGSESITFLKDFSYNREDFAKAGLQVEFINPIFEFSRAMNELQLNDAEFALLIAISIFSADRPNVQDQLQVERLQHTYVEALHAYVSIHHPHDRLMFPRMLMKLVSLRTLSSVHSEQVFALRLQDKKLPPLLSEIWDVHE
# Procedure, shortened: (§1)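 Cell-based transactivation in HEK-293 cells with chimeric constructs: yeast Gal4 DNA-binding domain fused to the hinge region and LBD of LXRα or LXRβ. Agonist activity is read as fold induction over DMSO control.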
# [3] = target: T3, Oxysterols receptor LXR-beta (Homo sapiens, UniProt P55055); assay: Agonist activity at human recombinant LXRbeta expressed in Escherichia coli BL21 cells assessed as association of recombinant SRC1 to LXRbeta ligand binding domain by HTRF assay
# T3 sequence (P55055 whole entry): T1 sequence (whole entry)
# [4] = target: T4, Oxysterols receptor LXR-alpha (Homo sapiens, UniProt Q13133); assay: Agonist activity at human recombinant LXRalpha expressed in Escherichia coli BL21 cells assessed as association of recombinant SRC1 to LXRalpha ligand binding domain by HTRF assay
# T4 sequence (Q13133 whole entry): T2 sequence (whole entry)
# [5] = target: T1, Oxysterols receptor LXR-beta (Homo sapiens); assay: Agonist activity at human recombinant LXRbeta expressed in Escherichia coli BL21 cells assessed as association of recombinant SRC1 to LXRbeta ligand binding domain at 10 uM by HTRF assay
# [6] = target: T2, Oxysterols receptor LXR-alpha (Homo sapiens); assay: Activity of human recombinant LXRalpha ligand binding domain-mediated transcriptional activity in human HEK293 cells with Gal4 reporter plasmid by luciferase reporter assay; format: cell-based
# Procedure, shortened: as §1
# [7] = target: T2, Oxysterols receptor LXR-alpha (Homo sapiens); assay: Displacement of [3H2]F3-methyl AA from human recombinant LXRalpha expressed in Escherichia coli BL21 cells at 100 uM
# [8] = target: T1, Oxysterols receptor LXR-beta (Homo sapiens); assay: Activity of human recombinant LXRbeta ligand binding domain-mediated transcriptional activity in human HEK293 cells with Gal4 reporter plasmid by luciferase reporter assay; format: cell-based
# Procedure, shortened: as §1
# [9] = target: T1, Oxysterols receptor LXR-beta (Homo sapiens); assay: Displacement of [3H2]F3-methyl AA from human recombinant LXRbeta expressed in Escherichia coli BL21 cells at 100 uM
# [10] = target: T2, Oxysterols receptor LXR-alpha (Homo sapiens); assay: Activity of human recombinant LXRalpha ligand binding domain-mediated transcriptional activity in human HEK293 cells with Gal4 reporter plasmid at 30 uM by luciferase reporter assay; format: cell-based
# Procedure, shortened: as §1
# [11] = target: T1, Oxysterols receptor LXR-beta (Homo sapiens); assay: Activity of human recombinant LXRbeta ligand binding domain-mediated transcriptional activity in human HEK293 cells with Gal4 reporter plasmid at 30 uM by luciferase reporter assay; format: cell-based
# Procedure, shortened: as §1
# [12] = target: Liver X receptor (LXR alpha AND LXR beta) (Homo sapiens) (UniProt Q13133+P55055); assay: Selectivity of human recombinant LXRalpha over human recombinant LXRbeta; format: protein assay
# [13] = target: T2, Oxysterols receptor LXR-alpha (Homo sapiens); assay: Activity of human recombinant LXRalpha ligand binding domain-mediated transcriptional activity in human HEK293 cells with Gal4 reporter plasmid at 100 uM by luciferase reporter assay; format: cell-based
# Procedure, shortened: as §1
# [14] = target: T1, Oxysterols receptor LXR-beta (Homo sapiens); assay: Activity of human recombinant LXRbeta ligand binding domain-mediated transcriptional activity in human HEK293 cells with Gal4 reporter plasmid at 100 uM by luciferase reporter assay; format: cell-based
# Procedure, shortened: as §1
compound,measurement,setting,value
CC(C)=CCC[C@@H](C)[C@H]1C[C@H](O)[C@@]2(C)C3=CC[C@H]4C(C)(C)[C@@H](O)CC[C@]4(C)C3=CC[C@]12C,LC50,[1],> 15000 nM
same,fold change (FC),[2],8
same,EC50,[3],> 50000 nM
same,EC50,[4],30 nM
C[C@]1(C(=O)O)CCC[C@]2(C)c3cc(O)ccc3CC[C@@H]12 [PODOCARIC ACID],LC50,[1],> 50000 nM
same,EC50,[3],> 50000 nM
same,EC50,[4],> 50000 nM
C=C(CC[C@@H](C)[C@H]1CC[C@H]2[C@@H]3[C@@H](O)[C@@H](O)[C@@]4(O)C[C@@H](O)CC[C@]4(C)[C@H]3CC[C@]12C)C(C)C,Activity,[5],inactive
same,EC50,[4],170 nM
CC(C)CCC[C@@H](C)[C@H]1CC[C@H]2C3=CC(=O)[C@H]4C[C@@H](O)CC[C@]4(C)[C@@]3(O)CC[C@]12C [VIPERIDONE],EC50,[4],> 15000 nM
C=C(C)[C@@H]1CC[C@]2(C(=O)O)CC[C@]3(C)[C@H](CC[C@@H]4[C@@]5(C)CC[C@H](O)C(C)(C)[C@@H]5CC[C@]43C)[C@@H]12 [BETULINIC ACID],LC50,[1],> 25000 nM
same,EC50,[3],> 50000 nM
same,EC50,[4],> 50000 nM
C=C[C@@]1(C)CC=C2[C@@H](CC[C@@H]3[C@](C)(CO)CCC[C@@]23C)C1,LC50,[1],730 nM
same,EC50,[3],> 50000 nM
same,EC50,[4],390 nM
CC(C)CC[C@@H](O)[C@@H](C)[C@H]1CC[C@H]2[C@@H]3CC=C4C[C@@H](O)CC[C@]4(C)[C@H]3CC[C@]12C [22(R)-HYDROXYCHOLESTEROL],fold change (FC),[6],4
same,EC50,[3],> 15000 nM
same,Activity,[7],70%
same,EC50,[4],> 15000 nM
same,fold change (FC),[8],8
same,Activity,[9],60%
C=C[C@@]1(C)CC=C2[C@@H](CC[C@@H]3[C@](C)(C(=O)NCC45CC6CC(CC(C6)C4)C5)CCC[C@@]23C)C1,LC50,[1],> 50000 nM
same,EC50,[3],> 50000 nM
same,EC50,[4],> 50000 nM
CCCc1c(OCCCSc2ccc(CC(=O)O)cc2Cl)ccc2c(C(F)(F)F)noc12,LC50,[1],25 nM
same,fold change (FC),[6],20
same,fold change (FC),[8],35
CC(C)[C@H](C)[C@@]1(C)C[C@@H]1[C@@H](C)[C@H]1CC[C@H]2[C@@H]3C[C@@H](O)[C@@]4(O)C[C@@H](O)CC[C@]4(C)[C@@]3(O)[C@H](O)C[C@]12C,LC50,[1],200 nM
same,Activity,[5],inactive
same,EC50,[4],50 nM
C/C(=C\CC[C@@H](C)[C@H]1CC[C@@]2(C)[C@@H]3CC=C4[C@@H](CC[C@@H](O)C4(C)C)[C@]3(C)CC[C@]12C)C(=O)O [ROSACEA ACID B],LC50,[1],390 nM
same,EC50,[3],> 50000 nM
same,EC50,[4],> 50000 nM
CC(C)[C@H](C)[C@@]1(C)C[C@@H]1[C@@H](C)[C@H]1CC[C@H]2[C@@H]3CC=C4C[C@@H](O)CC[C@]4(C)[C@@]3(O)[C@H](O)C[C@]12C,LC50,[1],50000 nM
same,fold change (FC),[10],10.1
same,Activity,[11],inactive
same,fold change (FC),[12],40
same,EC50,[4],450 nM
CC(=O)Oc1ccc2c(c1)[C@@]1(C)CCC[C@](C)(C(=O)OC(=O)[C@@]3(C)CCC[C@]4(C)c5cc(OC(C)=O)ccc5CC[C@@H]34)[C@@H]1CC2 [ACETYL PODOCARPIC ACID ANHYDRIDE],LC50,[1],1 nM
same,fold change (FC),[6],50
same,EC50,[3],< 3 nM
same,EC50,[4],1 nM
same,fold change (FC),[8],85
C=C[C@@]1(C)CC=C2[C@@H](CC[C@@H]3[C@](C)(C(=O)O)CCC[C@@]23C)C1,LC50,[1],1490 nM
same,fold change (FC),[13],15.9
same,EC50,[3],> 50000 nM
same,fold change (FC),[14],5.6
same,EC50,[4],180 nM
